# Measurements taken from ChEMBL document CHEMBL4673214, “Synthesis and antibacterial bioactivities of cationic deacetyl linezolid amphiphiles” (Eur J Med Chem, 2018).
# Columns and labels:
# Assay type in all cases: functional
# Staphylococcus aureus [1] = assay: Antibacterial activity against Staphylococcus aureus ATCC 29213 assessed as reduction in bacterial measured after 20 passages by CLSI-based broth microdilution method
# How it was run: (§1)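 Serial passaging: after each 24 h MIC assay, cells grown at 1/2 MIC were transferred and the MIC assayed again, for 20 passages. Done with S. aureus, E. coli and MRSA. MIC plotted against days of passage. Experiment repeated twice.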
# Staphylococcus aureus [2] = assay: Antibacterial activity against Staphylococcus aureus ATCC 29213 assessed as reduction in bacterial growth compound preincubated with 50% sheep plasma for 6 hrs followed by incubation for 20 to 24 hrs by agar plate method; conditions: time 20-24 hrs
# How it was run: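 Sheep plasma came from centrifuged defibrinated blood. Compound at 512 µg/mL in 50% water/50% plasma was preincubated at 37 °C for 0, 3 or 6 h, then serially diluted (256 to 4 µg/mL). Dilutions were mixed 1:3 with S. aureus suspension (10^5 CFU/mL) and incubated 20-24 h at 37 °C. MBC was taken as no colonies after 20 µL was plated on agar.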
# Escherichia coli [3] = assay: Resistance ratio of compound MIC for Escherichia coli ATCC 25922 after 20 passages to compound MIC for Escherichia coli ATCC 25922 after 16 to 20 hrs by CLSI-based broth microdilution method; how it was run: as §1
# Staphylococcus aureus [4] = assay: Antibiofilm activity against 24 hrs preformed biofilm of Staphylococcus aureus ATCC 29213 assessed as biofilm viability at 4 ug/ml incubated for 24 hrs by crystal violet staining analysis (reference value: 18.9 1og10CFU); conditions: dose 4 µg/ml
# Escherichia coli [5] = assay: Antibiofilm activity against 72 hrs preformed biofilm of Escherichia coli ATCC 25922 assessed as biofilm viability at 16 ug/ml incubated for 24 hrs by […] (reference value: 16.1 log10CFU); conditions: dose 16 µg/ml
# How it was run: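 E. coli from mid-log phase was diluted to ~10^5 CFU/mL in M9 medium with 0.02% casamino acids and 0.5% glycerol and formed biofilm without shaking for 72 h. Wells were PBS-washed, then treated with 2-128 µg/mL for 24 h at 37 °C; medium-only wells served as control. Cells were released with trypsin-EDTA and plated as tenfold dilutions. Viability was given as log10 CFU/well.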
structure (smiles),measurement,setting,value
CCCCCCCCCCCN(C[C@H]1CN(c2ccc(N3CCOCC3)c(F)c2)C(=O)O1)C(=O)[C@@H](N)CCCCN.Cl.Cl,MIC,Staphylococcus aureus [1],2 µg/mL
same,MBC,Staphylococcus aureus [2],64 µg/mL
same,Ratio,Escherichia coli [3],2
same,Activity,Staphylococcus aureus [4],12.9 log10CFU
same,Activity,Escherichia coli [5],7.1 log10CFU
